Sampled rows, rich in hits. Any-hit rate of the full collection: about 2.3%.
CHT inh: inhibitors of human choline transporter CHT. Q9GZV3. CHT-expressing cells, membrane potential dye, choline response; hits give low values. B-score at 10 µM. 310,000 tested, 0.86% active. AID 488975;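 active = B-score over 3 SD under the library average, and starting fluorescence ratio not unusually high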;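 also: choline stimulus applied at its EC90 after an EC20 pre-addition; B-score computed on integrated fluorescence ratio after choline addition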
CHT PAM: allosterically activates the human high affinity choline transporter; 310,000 tested, 0.49% active; Q9GZV3; CHT-expressing cells, membrane potential dye, choline EC20; hits give high values; LV-AA mutant CHT in HEK293 cells; B-score at 10 µM;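 active = initial fluorescence not abnormally high and integrated response B-score, plate-corrected, over 3 SD above library mean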
pCIP destab: compounds decreasing mouse p/CIP protein stability | Q05BA5 | F442A p/CIP-EGFP cells, EGFP fluorescence, 16 h | decrease of EGFP signal, % at 10 µM | 290,000 tested, 0.01% active | AID 1984;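 active = EGFP signal decrease of at least 30% at 10 µM or well 3 SD below plate mean, unless failing retest; inactive = the rest, including hits failing retest or dose response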
T cell modulator: modulates CD8 T cell binding to vesicles; 330,000 tested, 0.068% active; response (vesicle binding), % at 7 µM; 2C CD8+ T cell-vesicle binding, flow cytometry; hits give low values;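 active = response, share of CD8 T cells binding vesicles, and their 90th percentile fluorescence all below set limits, cut at about 80% in these data, passing the limit was not always enough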;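 also: values below 100% mean blocked vesicle binding to the CD8+ T cells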
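incubation = binding step 1.5 h, 37 °C, antibody labelling 20 min, ice | test system = 2C mouse CD8+ T cells | read-out basis = percent CD8+ FL2 mean versus row control | controls = Peptide-free naked vesicles (low) and QL9 vesicles with 0.7% DMSO vehicle (high) | detection = flow cytometry of vesicle-bound cells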
GPR7 antagonist: human neuropeptides B/W receptor 1 antagonism; P48145; GPR7-expressing cells, fluorescence antagonist assay; inhibition, % at 4.4 µM; 290,000 tested, 1.1% active; in the data active = inhibition above about 16%, passing the limit was not always enough;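 also: cells stimulated with the agonist NPW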
Target sequence (P48145 whole entry, looked up): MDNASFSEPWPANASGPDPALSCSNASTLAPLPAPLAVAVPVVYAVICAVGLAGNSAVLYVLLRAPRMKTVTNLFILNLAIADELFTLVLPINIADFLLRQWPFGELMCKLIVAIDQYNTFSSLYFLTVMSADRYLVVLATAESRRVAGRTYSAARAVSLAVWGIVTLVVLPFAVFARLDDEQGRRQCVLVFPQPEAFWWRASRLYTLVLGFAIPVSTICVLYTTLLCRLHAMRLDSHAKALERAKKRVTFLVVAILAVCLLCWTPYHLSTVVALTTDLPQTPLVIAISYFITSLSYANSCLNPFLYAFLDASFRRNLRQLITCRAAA
DSG3 Ab inh: inhibitors of pemphigus antibody binding to human desmoglein-3; P32926; DSG3-coupled beads, scFv-anti-DSG3-GFP binding, flow cytometry; hits give low values; binding (percent of control), % at 10 µM; 310,000 tested, 0.48% active; AID 588358;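 active = binding more than 3 SD below its plate's average and above zero; inconclusive = below that plate limit but binding exactly zero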;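 also: hits lower antibody fragment binding to DSG3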
GPR7 antag cf: human GPR7 antagonism, confirmation assay; inhibition, % at 4.4 µM; shares compounds with GPR7 antagonist; GPR7-expressing cells, calcium fluorescence antagonist mode; 2,400 tested, 52% active; AID 1952; in the data active = inhibition above about 24%;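 also: stimulated with the GPR7 agonist NPW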
MCHR1 antagonist: counter-screen for GPR7 antagonists: antagonists of human MCHR1; MCHR1-expressing cells, fluorescence antagonist assay; 2,400 tested, 62% active; inhibition, % at 4.4 µM; shares compounds with GPR7 antagonist; in the data active = inhibition above about 22%
Large screens that a line does not name were inactive (follow-up assays come after a bar, where shown).

COc1ccc(NS(=O)(=O)c2ccc(NC(=O)CCNS(=O)(=O)c3ccc(C)cc3)cc2)cc1	GPR7 antagonist 26.6 | GPR7 antag cf 60.7 | MCHR1 antagonist 50.2
O=C(NC1CCCCCC1)c1ccc([N+](=O)[O-])s1	none (no result: CHT inh, CHT PAM, pCIP destab, T cell modulator, GPR7 antagonist)
CCCCNc1c2c3c(cccc3n(C)c1=O)C(=O)c1ccccc1-2	GPR7 antagonist 21.0 | GPR7 antag cf 64.7 | MCHR1 antagonist 81.4
Cc1nnc(N2C(=O)c3cccc4c([N+](=O)[O-])ccc(c34)C2=O)s1	GPR7 antagonist 27.6 | GPR7 antag cf 33.4 | MCHR1 antagonist 50.6
NCCSc1c(-c2ccccc2)[nH]c2ccccc12	GPR7 antagonist 21.0 | GPR7 antag cf inactive | MCHR1 antagonist 22.6
NCCSc1c(-c2ccc(F)cc2)[nH]c2ccccc12	GPR7 antagonist 24.6 | GPR7 antag cf 41.1 | MCHR1 antagonist 38.1
CC1CN(C(=O)CCC(=O)NCc2ccc(F)cc2)c2ccccc2S1 (centres undefined)	GPR7 antagonist 28.0 | GPR7 antag cf inactive | MCHR1 antagonist inactive
O=C(CN1CCN(CC(=O)c2ccccc2)CC1)c1ccccc1	none (no result: CHT inh, CHT PAM, pCIP destab, T cell modulator, GPR7 antagonist)
COCCNC(=O)c1cccc(OC2CCN(Cc3ccc(C(C)C)cc3)CC2)c1	none
CCCCn1c(SCC(=O)N2CCCCC2C)nc2cc(S(N)(=O)=O)ccc21 (centres undefined)	GPR7 antagonist 36 (no result: DSG3 Ab inh) | GPR7 antag cf inactive | MCHR1 antagonist inactive
CCN1C(=O)[C@H]2[C@@H](c3ccc(C(F)(F)F)cc3)N[C@]3(CCCN(Cc4ccc(OC)cc4)C3=O)[C@H]2C1=O	none (no result: CHT inh, CHT PAM, pCIP destab, T cell modulator, GPR7 antagonist)
Cc1cc(C)c(S(=O)(=O)Nc2cccc3nsnc23)c(C)c1	none
Cc1ccccc1-n1ccnc1SCC(=O)NCC1CCCO1 (centres undefined)	GPR7 antagonist 26 | GPR7 antag cf inactive | MCHR1 antagonist inactive
Clc1ccc(-c2csc(=Nc3cccnc3)n2CCCn2ccnc2)cc1Cl	GPR7 antagonist 27.8 | GPR7 antag cf 28.5 | MCHR1 antagonist 39.8
COc1cc(C(=O)Oc2cccc(Nc3ncnc4ccccc34)c2)cc(OC)c1OC	none
CCCCC(=O)Nc1ncc(S(=O)(=O)c2ccc([N+](=O)[O-])cc2)s1	GPR7 antagonist 35.4 | GPR7 antag cf 25.9 | MCHR1 antagonist 24.6
CCOC(=O)C[C@H]1c2ccccc2S(=O)(=O)N1Cc1cc(OC)c(OC)c(OC)c1	none (no result: pCIP destab, GPR7 antagonist)
O=C(NCc1ccccc1)C1CCCN(S(=O)(=O)c2ccc(-n3cnnn3)cc2)C1 (centres undefined)	GPR7 antagonist 22.6 | GPR7 antag cf inactive | MCHR1 antagonist inactive
O=C1NN(c2ccccc2)C(=O)/C1=C\c1coc2ccc(O)cc2c1=O	none
CN(C)CCCCOc1ccc(Br)cc1Cl	GPR7 antagonist 29 | GPR7 antag cf inactive | MCHR1 antagonist inactive
Cc1ccc(S(=O)(=O)CCc2nnc(NC(=O)c3cnccn3)s2)cc1	none
CN(C)S(=O)(=O)c1ccc(NC(=O)C2COc3ccccc3O2)cc1 (centres undefined)	none
COc1cccc2sc(N(CCCN(C)C)C(=O)c3ccc(S(=O)(=O)N4CCCc5ccccc54)cc3)nc12	GPR7 antagonist 34.9 | GPR7 antag cf 50.2 | MCHR1 antagonist 41.5
CCN(CC)CCNC(=O)c1ccc(NC(=O)c2ccc(S(=O)(=O)N3CCCCCC3)cc2)cc1	none (no result: pCIP destab, GPR7 antagonist)
O=C(Oc1ccc(C(=S)N2CCC(O)CC2)cc1)c1ccc(Cl)cc1	GPR7 antagonist 26 | GPR7 antag cf 34 | MCHR1 antagonist 38
O=C(Oc1ccc(C(=S)N2CCCCC2)cc1)c1ccccc1	GPR7 antagonist 26 | GPR7 antag cf 55 | MCHR1 antagonist 56
CC1CN(C(=O)CCC(=O)NCc2ccc(Cl)cc2)c2ccccc2S1 (centres undefined)	none
CCCC(C(=O)NC1CCCC1)N(Cc1ccccc1)C(=O)c1snc(C(N)=O)c1N (centres undefined)	none
COc1ccc(S(=O)(=O)N2CCCC(C(=O)NCC3CCCO3)C2)cc1C (centres undefined)	none
COc1ccc(-c2csc(NCc3ccco3)n2)cc1C	none
Cc1cccc(OCC(=O)Nc2ccc3oc(=O)ccc3c2)c1	GPR7 antagonist 36 | GPR7 antag cf 33 | MCHR1 antagonist 36
Cc1ccccc1C(=O)Nc1ccc2c(c1)CCCN2C(=O)c1cccs1	GPR7 antagonist 25.3 | GPR7 antag cf inactive | MCHR1 antagonist 34.8
CCOC(=O)c1sc(NC(=O)CCc2ccccc2)nc1C	none
Cc1c(N)cccc1-n1cnnn1	GPR7 antagonist 23.5 | GPR7 antag cf inactive | MCHR1 antagonist inactive
CCCCNC1c2ccccc2C(=O)N1Cc1ccccc1 (centres undefined)	GPR7 antagonist 28 | GPR7 antag cf inactive | MCHR1 antagonist inactive
CN(c1ccc(C(=O)NC2CCCC2)cc1)S(=O)(=O)c1ccc(Cl)cc1	GPR7 antagonist 33 | GPR7 antag cf inactive | MCHR1 antagonist inactive
O=[N+]([O-])c1ccc(C[n+]2cc(-c3ccccc3)n3c2CCCCC3)cc1	none
O=C(O)CN1C(=O)NC2(CCCc3ccccc32)C1=O (centres undefined)	none (no result: DSG3 Ab inh)
CN(C)S(=O)(=O)N1CCC(Oc2ccc(C(=O)NC3Cc4ccccc4C3)cc2)CC1	GPR7 antagonist 50.9 | GPR7 antag cf 65.8 | MCHR1 antagonist 74.6
CC[C@@]1(C(=O)OC)N[C@H](CN(C)S(=O)(=O)c2ccc(OC)cc2)[C@@H]2C(=O)N(C)C(=O)[C@@H]21	none (no result: CHT inh, CHT PAM, pCIP destab, GPR7 antagonist)
Cc1ccc(NC(=O)C[n+]2cc(-c3ccccc3)n3c2CCC3)cc1	none
CCOC(=O)c1sc(NC(=O)CC(C)c2ccccc2)nc1C (centres undefined)	GPR7 antagonist 34 | GPR7 antag cf 37 | MCHR1 antagonist 28
COC(=O)Cn1c(=N)n(CCN2CCCCC2)c2ccccc21	none (no result: DSG3 Ab inh)
c1ccc(C(c2c[nH]c3ccccc23)c2c[nH]c3ccccc23)nc1	none (no result: DSG3 Ab inh)
CN(C)CCCNc1cc(C(C)(C)C)nc2c(-c3ccccc3)cnn12	GPR7 antagonist 67.1 | GPR7 antag cf 66.2 | MCHR1 antagonist 67.2
CSCCC(NC(=O)c1ccco1)C(=O)OC(C)C(=O)NC(=O)NC1CCCCC1 (centres undefined)	GPR7 antagonist 29.3 | GPR7 antag cf inactive | MCHR1 antagonist 48.2
CCOc1cc(/C=C2\NC(=O)NC2=O)ccc1OC(C)C(=O)O (centres undefined)	GPR7 antagonist 32.4 | GPR7 antag cf inactive | MCHR1 antagonist inactive
Cc1cc(NC(=O)CSc2nc(-c3ccco3)cc(C(F)(F)F)n2)n(-c2ccccc2)n1	none
CC(C)N1CCN(Cc2cccc3nonc23)CC1CCO (centres undefined)	none
O=C1C(=NO)CCc2ccccc21	none (no result: CHT inh, CHT PAM, pCIP destab, T cell modulator, GPR7 antagonist)
